≈ marks a conversion by molar mass, not a printed value. Calls of active or inactive are those of the source. The rule behind the calls is not given here.
What was measured:
[1] = Solubility in water; assay type: physicochemical; settings: buffer
[2] = Binding affinity to DPH-doped model gram negative bacterial membrane (LPS/DPPE/DMPG lipids) assessed as increase in membrane fluidity by fluorescence anisotrophy
Method in brief: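 Vesicles of LPS, DPPE and DMPG doped with DPH were incubated with compound, and the change in DPH fluorescence anisotropy was recorded. Mean ± SD of three replicates, unpaired two-tailed t-test.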

Escherichia coli = experiment: Antibacterial activity against Escherichia coli by broth dilution assay; assay type: functional
Method in brief: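 MIC99 by broth-dilution assay; antibacterial and culture details are in the Supporting Information.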

| Structure (SMILES) | solubility [1] | Activity [2] | MIC99 (Escherichia coli) |
| --- | --- | --- | --- |
| C[C@H](CCC(=O)OCc1ccccc1)[C@H]1CC[C@H]2[C@@H]3[C@H](OC(=O)CNC(=O)[C@@H](N)Cc4c[nH]c5ccccc45)C[C@@H]4C[C@H](OC(=O)CNC(=O)[C@@H](N)Cc5c[nH]c6ccccc56)CC[C@]4(C)[C@H]3C[C@H](OC(=O)CNC(=O)[C@@H](N)Cc3c[nH]c4ccccc34)[C@]12C.Cl.Cl.Cl | Insoluble | inactive | inactive |
| C[C@H](CCC(=O)OCc1ccccc1)[C@H]1CC[C@H]2[C@@H]3[C@H](OC(=O)CNC(=O)[C@@H](N)Cc4ccc(O)cc4)C[C@@H]4C[C@H](OC(=O)CNC(=O)[C@@H](N)Cc5ccc(O)cc5)CC[C@]4(C)[C@H]3C[C@H](OC(=O)CNC(=O)[C@@H](N)Cc3ccc(O)cc3)[C@]12C |  |  | inactive |
| C[C@H](CCC(=O)OCc1ccccc1)[C@H]1CC[C@H]2[C@@H]3[C@H](OC(=O)CNC(=O)CN)C[C@@H]4C[C@H](OC(=O)CNC(=O)CN)CC[C@]4(C)[C@H]3C[C@H](OC(=O)CNC(=O)CN)[C@]12C |  |  | 8 to 128 µM (≈ 6.73 to 108 µg/mL) |
